Measured values from ChEMBL document CHEMBL1143104, “Identification and characterization of pyrrolidine diastereoisomers as potent functional agonists and antagonists of the human melanocortin-4 receptor” (Bioorg Med Chem Lett, 2008).
The source made the active and inactive calls. No cut-off for these calls is given here.

Columns and labels:
[1] = molecular target: T1, Melanocortin receptor 4 (Homo sapiens, UniProt P32245); assay: Displacement of [125I]NDP-MSH from human MC4 receptor expressed in HEK293 cells; assay type: cell-based
T1 sequence (P32245 whole entry): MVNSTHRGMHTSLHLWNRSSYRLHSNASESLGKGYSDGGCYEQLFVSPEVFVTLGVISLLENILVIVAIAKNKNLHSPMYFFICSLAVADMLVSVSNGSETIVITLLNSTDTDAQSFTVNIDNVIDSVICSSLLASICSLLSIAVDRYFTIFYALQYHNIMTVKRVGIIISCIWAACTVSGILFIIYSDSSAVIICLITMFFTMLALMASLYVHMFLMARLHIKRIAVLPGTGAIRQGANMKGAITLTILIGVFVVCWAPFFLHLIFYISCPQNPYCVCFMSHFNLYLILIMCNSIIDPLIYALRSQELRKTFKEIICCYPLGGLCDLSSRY
In short: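 HEK293 cells expressing human MC4R, radioligand competition binding with [125I]-NDP-MSH. Ki values are the average of two or more independent measurements.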

[2] = molecular target: T1, Melanocortin receptor 4; assay: Intrinsic activity at human MC4 receptor expressed in CHO cells assessed as accumulation of cAMP production relative to alphaMSH; assay type: functional, cell-based
In short: (§1)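 CHO cells transfected with human MC4R were stimulated by compound and accumulated cAMP was measured by ELISA. Intrinsic activity is expressed relative to α-MSH. Representative experiments were run 2–8 times.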

[3] = molecular target: T1, Melanocortin receptor 4; assay: Agonist activity at human MC4 receptor expressed in CHO cells assessed as accumulation of cAMP production; assay type: functional, cell-based; in short: as §1
[4] = molecular target: Melanocortin receptor 3 (Homo sapiens, UniProt P41968); assay: Binding affinity to MC3R
Melanocortin receptor 3, sequence (P41968 whole entry): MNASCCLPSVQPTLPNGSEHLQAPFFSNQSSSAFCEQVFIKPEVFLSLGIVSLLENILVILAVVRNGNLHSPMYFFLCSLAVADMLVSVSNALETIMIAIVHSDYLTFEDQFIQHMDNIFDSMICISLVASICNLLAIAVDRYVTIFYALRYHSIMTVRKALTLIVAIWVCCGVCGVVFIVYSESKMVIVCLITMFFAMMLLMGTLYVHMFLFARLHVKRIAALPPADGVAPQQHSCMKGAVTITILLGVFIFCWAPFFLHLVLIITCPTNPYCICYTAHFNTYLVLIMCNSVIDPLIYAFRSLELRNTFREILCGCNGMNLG

[5] = molecular target: Melanocortin receptor 5 (Homo sapiens, UniProt P33032); assay: Binding affinity to MC5R
Melanocortin receptor 5, sequence (P33032 whole entry): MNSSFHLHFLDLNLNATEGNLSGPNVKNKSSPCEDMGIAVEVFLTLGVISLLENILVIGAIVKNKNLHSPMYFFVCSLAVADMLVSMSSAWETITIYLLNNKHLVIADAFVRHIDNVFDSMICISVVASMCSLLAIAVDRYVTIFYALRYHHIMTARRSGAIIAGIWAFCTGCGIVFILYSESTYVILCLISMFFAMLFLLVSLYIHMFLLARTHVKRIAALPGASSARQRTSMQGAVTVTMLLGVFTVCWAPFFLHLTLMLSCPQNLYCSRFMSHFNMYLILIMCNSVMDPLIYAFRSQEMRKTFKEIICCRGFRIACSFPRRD

[6] = Half life in rat at 2.5 mg/kg, iv; assay type: ADME, organism-based; set-up: dose 2.5 mg/kg, route intravenous; settings: in vivo
In short: (§2)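 Rat pharmacokinetics: single 2.5 mg/kg iv injection and separately 10 mg/kg oral gavage. Plasma CL, Vd, t1/2, AUC, Cmax, Tmax and oral bioavailability were derived. Whole-brain concentration was measured at 1 and 4 h after oral dosing and expressed as a brain/plasma ratio. Values are the average of three animals.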

[7] = molecular target: Melanocyte-stimulating hormone receptor (Homo sapiens, UniProt Q01726); assay: Binding affinity to MC1R
Melanocyte-stimulating hormone receptor, sequence (Q01726 whole entry): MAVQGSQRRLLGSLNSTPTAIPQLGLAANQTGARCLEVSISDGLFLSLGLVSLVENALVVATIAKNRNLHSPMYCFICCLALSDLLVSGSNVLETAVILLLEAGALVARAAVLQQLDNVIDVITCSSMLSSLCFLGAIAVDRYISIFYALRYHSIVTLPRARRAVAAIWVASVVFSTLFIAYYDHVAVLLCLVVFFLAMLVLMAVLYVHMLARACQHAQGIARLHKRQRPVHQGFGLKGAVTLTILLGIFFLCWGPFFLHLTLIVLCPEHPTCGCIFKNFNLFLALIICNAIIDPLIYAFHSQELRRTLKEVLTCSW

[8] = Tmax in rat at 10 mg/kg, po; assay type: ADME, organism-based; set-up: dose 10 mg/kg, route oral; settings: in vivo; in short: as §2
[9] = Ratio of drug level in brain to plasma in rat at 10 mg/kg, po after 4 hrs; assay type: ADME, organism-based; set-up: dose 10 mg/kg, route oral; settings: read-out: BPR; in short: as §2
[10] = AUC in rat at 10 mg/kg, po; assay type: ADME, organism-based; set-up: dose 10 mg/kg, route oral; settings: plasma; in short: as §2
[11] = Volume of distribution in rat in rat at 2.5 mg/kg, iv; assay type: ADME, organism-based; set-up: dose 2.5 mg/kg, route intravenous; settings: in vivo; in short: as §2
[12] = AUC in rat at 2.5 mg/kg, iv; assay type: ADME, organism-based; set-up: dose 2.5 mg/kg, route intravenous; settings: plasma; in short: as §2
[13] = Cmax in rat at 10 mg/kg, po; assay type: ADME, organism-based; set-up: dose 10 mg/kg, route oral; settings: in vivo; in short: as §2
[14] = Drug level in rat brain at 10 mg/kg, po after 4 hrs; assay type: ADME, organism-based; set-up: dose 10 mg/kg, route oral; settings: read-out: Drug uptake; in short: as §2
[15] = Clearance in rat at 2.5 mg/kg, iv; assay type: ADME, organism-based; set-up: dose 2.5 mg/kg, route intravenous; settings: in vivo; in short: as §2
[16] = molecular target: T1, Melanocortin receptor 4; assay: Antagonist activity at human MC4 receptor expressed in CHO cells assessed as inhibition of alpha-MSH-stimulated cAMP production; assay type: functional, cell-based
In short: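 CHO cells transfected with human MC4R were tested for dose-dependent inhibition of α-MSH-stimulated cAMP accumulation, measured by ELISA. IC50 was derived. Representative experiments were run 2–8 times.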

[17] = Bioavailability in rat at 10 mg/kg, po; assay type: ADME, organism-based; settings: in vivo; in short: as §2
[18] = system: Rattus norvegicus; assay: Reduction of body weight in po dosed DIO rat; assay type: functional, organism-based
In short: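 Male DIO rats, separate groups, dosed orally once daily 1 h before lights out for 7 days with vehicle, fenfluramine, or 3, 10 or 30 mg/kg test article. Body weight and spillage-corrected food intake were recorded daily and compared with vehicle-treated controls.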

[19] = system: Rattus norvegicus; assay: Suppression of food intake in ip dosed DIO rat after 24 hrs relative to control; assay type: functional, organism-based
In short: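 Male DIO rats were food-deprived overnight and on the test day. They were dosed ip at 3, 10 or 30 mg/kg in sterile water, and food was returned 1 h later. Cumulative intake was measured at set intervals over 24 h and compared with vehicle-treated rats.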

Structure (SMILES)	Ki [1]	Intrinsic activity [2]	EC50 [3]	other results
Cc1ccc(N2CCN(C(=O)[C@H]3CN(C(C)C)C[C@H]3c3ccc(Cl)cc3)CC2)c([C@@H](NC(=O)CCN(C)C)C(C)C)c1	90 nM			
Cc1ccc(N2CCN(C(=O)[C@@H]3CN(C4CCOCC4)C[C@H]3c3ccc(Cl)cc3)CC2)c([C@@H](NC(=O)CN)C(C)C)c1	2 nM	114%	9.1 nM	
Cc1ccc(N2CCN(C(=O)[C@@H]3CN(C4CCOCC4)C[C@H]3c3ccc(Cl)cc3)CC2)c([C@@H](NC(=O)[C@@H](C)N)C(C)C)c1	7.3 nM	56%	17 nM	
CC(C)[C@H](NC(=O)CCN(C)C)c1cccc(F)c1N1CCN(C(=O)[C@@H]2CN(C(C)C)C[C@H]2c2cc(F)c(F)c(F)c2)CC1	250 nM			
CC(C)[C@H](NC(=O)CCN(C)C)c1cccc(F)c1N1CCN(C(=O)[C@@H]2CN(C(C)C)C[C@H]2c2ccc(C(F)(F)F)cc2F)CC1	61 nM			
CNCC(=O)N[C@H](c1cc(C)ccc1N1CCN(C(=O)[C@@H]2CN(C3CCOCC3)C[C@H]2c2ccc(Cl)cc2)CC1)C(C)C	2.1 nM	84%	19 nM	
CC(C)[C@H](NC(=O)CCN(C)C)c1cccc(F)c1N1CCN(C(=O)[C@@H]2CN(C(C)C)C[C@H]2c2cc(F)ccc2F)CC1	2050 nM			
Cc1ccc(N2CCN(C(=O)[C@@H]3CN(C4CCOCC4)C[C@H]3c3ccc(Cl)cc3)CC2)c([C@@H](NC(=O)CCN(C)C)C(C)C)c1 (stereo in doubt; 13b)		121%		
CC(C)[C@H](NC(=O)CCN(C)C)c1cccc(F)c1N1CCN(C(=O)[C@@H]2CN(C(C)C)C[C@H]2c2ccc(F)c(F)c2)CC1	290 nM			
COc1cccc([C@@H]2CN(C(C)C)C[C@H]2C(=O)N2CCN(c3c(F)cccc3[C@@H](NC(=O)CCN(C)C)C(C)C)CC2)c1	3700 nM			
Cc1ccc(N2CCN(C(=O)[C@H]3CN(C4CCOCC4)C[C@@H]3c3ccc(Cl)cc3)CC2)c([C@@H](NC(=O)CCN(C)C)C(C)C)c1	4.7 nM	10%		Ki [4]: 1300 nM; Ki [5]: 530 nM; half-life [6]: 11 h; Ki [7]: 120 nM; Tmax [8]: 2 h; Kp at 4 h [9]: 1; AUC [10]: 161 ng·h/mL; Vd [11]: 75 L/kg; AUC [12]: 455 ng·h/mL; Cmax [13]: 17 ng/mL; concentration at 4 h [14]: 18 ng/g; clearance [15]: 82 mL/min/kg; IC50 [16]: 64 nM; bioavailability [17]: 14%
CCNC(C)Cc1cccc(C(F)(F)F)c1 (configuration not stated)				Activity [18]: Active; Activity [19]: Active
CC(C)[C@H](NC(=O)CCN(C)C)c1cccc(F)c1N1CCN(C(=O)[C@@H]2CN(C(C)C)C[C@H]2c2cccc(Cl)c2)CC1	370 nM			
Cc1cccc([C@@H]2CN(C(C)C)C[C@H]2C(=O)N2CCN(c3c(F)cccc3[C@@H](NC(=O)CCN(C)C)C(C)C)CC2)c1	470 nM			
CC(C)[C@H](NC(=O)CCN(C)C)c1cccc(F)c1N1CCN(C(=O)[C@@H]2CN(C(C)C)C[C@H]2c2ccc(F)c(Cl)c2)CC1	260 nM	78%	410 nM	
CC(C)[C@H](NC(=O)CCN(C)C)c1cccc(F)c1N1CCN(C(=O)[C@@H]2CN(C(C)C)C[C@H]2c2ccc(Cl)cc2)CC1	5.3 nM	103%	20 nM	
